According to ChEMBL document CHEMBL3576771, “Molecular determinants of biased agonism at the dopamine D₂ receptor” (J Med Chem, 2015):

Experiments:
D(4) dopamine receptor = biological target: T1, D(4) dopamine receptor (Homo sapiens, UniProt P21917); test: Displacement of [3H]spiperone from human dopamine D4.4 receptor transfected in CHO cells after 1 hr by scintillation counting analysis; assay type: cell-based
T1 sequence (P21917 whole entry): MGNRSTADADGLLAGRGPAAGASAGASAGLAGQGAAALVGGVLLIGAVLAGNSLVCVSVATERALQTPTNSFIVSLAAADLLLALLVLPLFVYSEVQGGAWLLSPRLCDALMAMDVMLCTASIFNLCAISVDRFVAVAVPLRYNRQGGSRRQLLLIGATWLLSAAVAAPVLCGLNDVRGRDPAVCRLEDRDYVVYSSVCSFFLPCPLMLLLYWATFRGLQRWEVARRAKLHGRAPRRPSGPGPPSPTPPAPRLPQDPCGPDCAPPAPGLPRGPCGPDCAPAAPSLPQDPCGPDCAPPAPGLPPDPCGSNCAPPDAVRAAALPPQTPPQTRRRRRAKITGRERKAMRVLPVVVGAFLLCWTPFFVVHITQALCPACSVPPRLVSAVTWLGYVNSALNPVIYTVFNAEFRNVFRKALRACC

[1] = Displacement of [3H]WAY100635 from poricne cerebral cortex 5-HT1A receptor by scintillation counting analysis; assay type: tissue-based, Sus scrofa
[2] = biological target: 5-hydroxytryptamine receptor 2A (Homo sapiens, UniProt P28223); test: Displacement of [3H]ketanserin from human 5-HT2A receptor transfected in HEK293 cells by scintillation counting analysis; assay type: cell-based
5-hydroxytryptamine receptor 2A, sequence (P28223 whole entry): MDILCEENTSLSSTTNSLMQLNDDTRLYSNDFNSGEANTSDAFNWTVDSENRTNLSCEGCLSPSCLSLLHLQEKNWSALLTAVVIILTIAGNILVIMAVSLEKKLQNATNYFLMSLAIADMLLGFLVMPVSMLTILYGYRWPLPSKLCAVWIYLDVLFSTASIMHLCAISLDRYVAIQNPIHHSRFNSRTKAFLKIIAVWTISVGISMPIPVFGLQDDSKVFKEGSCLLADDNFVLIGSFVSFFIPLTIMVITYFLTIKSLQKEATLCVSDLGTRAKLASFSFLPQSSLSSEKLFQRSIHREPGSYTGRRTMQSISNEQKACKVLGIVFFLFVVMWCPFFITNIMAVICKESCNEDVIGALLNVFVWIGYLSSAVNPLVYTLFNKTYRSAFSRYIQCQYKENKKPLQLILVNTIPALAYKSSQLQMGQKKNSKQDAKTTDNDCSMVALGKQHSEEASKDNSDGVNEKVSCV

[3] = Displacement of [3H]prazosin from poricne cerebral cortex alpha1 adrenergic receptor by scintillation counting analysis; assay type: tissue-based, Sus scrofa
D(2) dopamine receptor [4] = biological target: T2, D(2) dopamine receptor (Homo sapiens, UniProt P14416); test: Intrinsic activity at human dopamine D2S receptor expressed in HEK293 cells co-transfected with Galpha0i assessed as [35S]GTPgammaS binding after 30 mins by [35S]GTPgammaS incorporation assay relative to quinpirole; assay type: functional, cell-based
T2 sequence (P14416 whole entry): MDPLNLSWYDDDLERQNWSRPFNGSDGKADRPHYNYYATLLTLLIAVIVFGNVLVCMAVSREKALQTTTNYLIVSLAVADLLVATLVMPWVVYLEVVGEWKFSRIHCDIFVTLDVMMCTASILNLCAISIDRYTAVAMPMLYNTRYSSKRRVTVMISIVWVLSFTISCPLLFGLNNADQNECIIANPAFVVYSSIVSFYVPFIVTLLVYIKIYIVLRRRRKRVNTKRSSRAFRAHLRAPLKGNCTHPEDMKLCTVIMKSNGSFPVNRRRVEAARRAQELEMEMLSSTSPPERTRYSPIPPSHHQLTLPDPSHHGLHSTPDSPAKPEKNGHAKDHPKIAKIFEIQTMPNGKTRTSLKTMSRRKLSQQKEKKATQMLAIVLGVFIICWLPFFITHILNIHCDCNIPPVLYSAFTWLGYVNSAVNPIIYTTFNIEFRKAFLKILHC
Outline: (§1)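 HEK293 membranes cotransfected with D2L or D2S plus PTX-insensitive Gαo1; 30 μg/mL protein with compounds and 10 μM GDP preincubated 30 min, 37 °C; then 0.10 nM [35S]GTPγS for 30 min, 37 °C; GF/B filtration.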

D(2) dopamine receptor [5] = biological target: T2, D(2) dopamine receptor; test: Intrinsic activity at human dopamine D2S receptor expressed in HEK293 cells co-transfected with Galphai2 assessed as [35S]GTPgammaS binding after 30 mins by [35S]GTPgammaS incorporation assay relative to quinpirole; assay type: functional, cell-based; settings: in the assay text read “after 75 mins” for “after 30 mins”
Outline: (§2)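 Membranes from HEK293 cells cotransfected with D2L or D2S and PTX-insensitive Gαi2; 30 μg/mL protein, 10 μM GDP and compounds preincubated 30 min at 37 °C, then 0.10 nM [35S]GTPγS added for 75 min at 37 °C; filtration.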

D(2) dopamine receptor [6] = biological target: T2, D(2) dopamine receptor; test: Intrinsic activity at human dopamine D2L receptor expressed in HEK293 cells co-transfected with Galpha0i assessed as [35S]GTPgammaS binding after 30 mins by [35S]GTPgammaS incorporation assay relative to quinpirole; assay type: functional, cell-based; outline: as §1
D(2) dopamine receptor [7] = biological target: T2, D(2) dopamine receptor; test: Agonist activity at ARMS2-PK2-tagged human dopamine D2S receptor expressed in HEK293 cells co-expressing (EA)-tagged beta arrestin fusion protein assessed as recruitment of beta-arrestin-2 after 5 hrs by chemiluminescence assay relative to quinpirole; assay type: cell-based
Outline: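 Transient transfection of D2S (ProLink-tagged) into HEK293 cells stably expressing EA-tagged β-arrestin-2; 5000 cells seeded, 24 h.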

[8] = biological target: D(1A) dopamine receptor (Sus scrofa) (UniProt P50130); test: Displacement of [3H]SCH23390 from porcine dopamine D1 receptor in striatal membranes after 1 hr by scintillation counting analysis
D(1A) dopamine receptor (Sus scrofa), sequence (P50130 whole entry, looked up): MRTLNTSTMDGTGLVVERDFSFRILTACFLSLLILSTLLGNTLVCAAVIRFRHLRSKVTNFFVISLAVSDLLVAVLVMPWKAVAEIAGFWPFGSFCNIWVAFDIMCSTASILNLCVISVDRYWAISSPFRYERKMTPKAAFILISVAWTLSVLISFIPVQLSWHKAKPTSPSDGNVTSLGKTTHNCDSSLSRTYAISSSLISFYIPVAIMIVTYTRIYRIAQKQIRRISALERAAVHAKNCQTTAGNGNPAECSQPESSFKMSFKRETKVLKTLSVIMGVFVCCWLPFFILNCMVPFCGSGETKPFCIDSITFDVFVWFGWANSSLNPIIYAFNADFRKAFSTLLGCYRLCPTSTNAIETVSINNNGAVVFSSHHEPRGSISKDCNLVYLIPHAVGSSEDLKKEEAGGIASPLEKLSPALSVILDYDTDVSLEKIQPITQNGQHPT

D(1A) dopamine receptor = D(1A) dopamine receptor (Homo sapiens, UniProt P21728); test: Displacement of [3H]SCH23390 from human dopamine D1 receptor transfected in HEK293 cells after 1 hr by scintillation counting analysis; assay type: cell-based
D(1A) dopamine receptor, sequence (P21728 whole entry): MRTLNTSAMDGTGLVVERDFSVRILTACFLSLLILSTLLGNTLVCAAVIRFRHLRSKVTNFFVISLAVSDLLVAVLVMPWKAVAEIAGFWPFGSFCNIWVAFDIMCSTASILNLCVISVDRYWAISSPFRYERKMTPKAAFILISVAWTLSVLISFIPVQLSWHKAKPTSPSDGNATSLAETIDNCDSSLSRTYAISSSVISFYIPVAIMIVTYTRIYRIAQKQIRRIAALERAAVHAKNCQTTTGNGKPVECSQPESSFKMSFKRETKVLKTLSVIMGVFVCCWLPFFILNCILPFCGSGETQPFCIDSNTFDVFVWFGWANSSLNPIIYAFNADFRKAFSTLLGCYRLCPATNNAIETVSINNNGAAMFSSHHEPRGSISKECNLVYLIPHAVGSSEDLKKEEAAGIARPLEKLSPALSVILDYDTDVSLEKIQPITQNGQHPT

D(1B) dopamine receptor = D(1B) dopamine receptor (Homo sapiens, UniProt P21918); test: Displacement of [3H]SCH23390 from human dopamine D5 receptor transfected in HEK293 cells after 1 hr by scintillation counting analysis; assay type: cell-based
D(1B) dopamine receptor, sequence (P21918 whole entry): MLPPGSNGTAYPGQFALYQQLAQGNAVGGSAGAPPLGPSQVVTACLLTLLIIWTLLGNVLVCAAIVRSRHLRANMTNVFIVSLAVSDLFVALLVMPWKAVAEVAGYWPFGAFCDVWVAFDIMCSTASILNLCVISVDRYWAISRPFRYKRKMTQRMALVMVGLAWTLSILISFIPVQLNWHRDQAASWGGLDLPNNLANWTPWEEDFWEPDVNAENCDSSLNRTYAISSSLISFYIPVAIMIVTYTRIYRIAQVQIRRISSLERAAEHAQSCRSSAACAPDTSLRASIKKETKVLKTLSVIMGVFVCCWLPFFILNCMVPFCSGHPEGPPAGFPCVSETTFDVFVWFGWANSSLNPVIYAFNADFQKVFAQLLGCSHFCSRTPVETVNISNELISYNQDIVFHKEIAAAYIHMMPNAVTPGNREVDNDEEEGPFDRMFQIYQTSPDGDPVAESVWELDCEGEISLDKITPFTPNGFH

D(2) dopamine receptor [9] = biological target: T2, D(2) dopamine receptor; test: Displacement of [3H]spiperone from human dopamine D2L receptor transfected in CHO cells after 1 hr by scintillation counting analysis; assay type: cell-based
D(2) dopamine receptor [10] = biological target: T2, D(2) dopamine receptor; test: Displacement of [3H]spiperone from human dopamine D2S receptor transfected in CHO cells after 1 hr by scintillation counting analysis; assay type: cell-based
D(3) dopamine receptor = D(3) dopamine receptor (Homo sapiens, UniProt P35462); test: Displacement of [3H]spiperone from human dopamine D3 receptor transfected in CHO cells after 1 hr by scintillation counting analysis; assay type: cell-based
D(3) dopamine receptor, sequence (P35462 whole entry): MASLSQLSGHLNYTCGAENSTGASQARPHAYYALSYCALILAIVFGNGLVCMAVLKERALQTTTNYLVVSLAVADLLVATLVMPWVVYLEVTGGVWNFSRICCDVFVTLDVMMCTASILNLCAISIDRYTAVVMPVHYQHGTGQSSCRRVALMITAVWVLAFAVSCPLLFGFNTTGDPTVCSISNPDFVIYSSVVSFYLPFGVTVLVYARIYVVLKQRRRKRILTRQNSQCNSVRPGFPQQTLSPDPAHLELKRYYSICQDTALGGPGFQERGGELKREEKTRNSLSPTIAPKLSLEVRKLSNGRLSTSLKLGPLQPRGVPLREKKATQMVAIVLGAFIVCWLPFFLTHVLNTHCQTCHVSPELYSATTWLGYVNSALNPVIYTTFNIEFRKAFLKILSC

D(2) dopamine receptor [11] = biological target: T2, D(2) dopamine receptor; test: Intrinsic activity at human dopamine D2S receptor expressed in HEK293 cells co-transfected with Galpha0i assessed as [35S]GTPgammaS binding after 30 mins by [35S]GTPgammaS incorporation assay; assay type: functional, cell-based
D(2) dopamine receptor [12] = biological target: T2, D(2) dopamine receptor; test: Intrinsic activity at human dopamine D2S receptor expressed in HEK293 cells co-transfected with Galphai2 assessed as [35S]GTPgammaS binding after 30 mins by [35S]GTPgammaS incorporation assay; assay type: functional, cell-based
D(2) dopamine receptor [13] = biological target: T2, D(2) dopamine receptor; test: Intrinsic activity at human dopamine D2L receptor expressed in HEK293 cells co-transfected with Galpha0i assessed as [35S]GTPgammaS binding after 30 mins by [35S]GTPgammaS incorporation assay; assay type: functional, cell-based
D(2) dopamine receptor [14] = biological target: T2, D(2) dopamine receptor; test: Intrinsic activity at human dopamine D2L receptor expressed in HEK293 cells co-transfected with Galphai2 assessed as [35S]GTPgammaS binding after 30 mins by [35S]GTPgammaS incorporation assay; assay type: functional, cell-based
D(2) dopamine receptor [15] = biological target: T2, D(2) dopamine receptor; test: Intrinsic activity at human dopamine D2L receptor expressed in HEK293 cells co-transfected with Galphai2 assessed as [35S]GTPgammaS binding after 30 mins by [35S]GTPgammaS incorporation assay relative to quinpirole; assay type: functional, cell-based; settings: in the assay text read “after 75 mins” for “after 30 mins”; outline: as §2
D(2) dopamine receptor [16] = biological target: T2, D(2) dopamine receptor; test: Agonist activity at ARMS2-PK2-tagged human dopamine D2S receptor expressed in HEK293 cells co-expressing (EA)-tagged beta arrestin fusion protein assessed as recruitment of beta-arrestin-2 after 5 hrs by chemiluminescence assay; assay type: cell-based

Row | Structure (SMILES) | Ki (D(4) dopamine receptor) | Ki [1] | Ki [2] | Ki [3] | Emax (D(2) dopamine receptor [4]) | Emax (D(2) dopamine receptor [5]) | Emax (D(2) dopamine receptor [6]) | Emax (D(2) dopamine receptor [7]) | Ki [8] | Ki (D(1A) dopamine receptor) | Ki (D(1B) dopamine receptor) | Ki (D(2) dopamine receptor [9]) | Ki (D(2) dopamine receptor [10]) | Ki (D(3) dopamine receptor) | EC50 (D(2) dopamine receptor [11]) | EC50 (D(2) dopamine receptor [12]) | EC50 (D(2) dopamine receptor [13]) | EC50 (D(2) dopamine receptor [14]) | Emax (D(2) dopamine receptor [15]) | EC50 (D(2) dopamine receptor [16])
1 | C#CC1=CC[C@@H](N(CCC)CCCCNC(=O)c2ccc(-c3ccccc3)cc2)CC1 | 30 nM | 160 nM | 9000 nM | 620 nM | 104% | 100% | 92% | 93% | 13000 nM |  |  |  |  |  |  |  |  |  |  | 
2 | CCCCn1cc(CCCOc2ccc(C(=O)NCCCCN(CCC)CCc3ccc(O)c4[nH]c(=O)ccc34)cc2OC)nn1 | 800 nM | 2800 nM | 3600 nM | 2400 nM | 87% | 85% | 82% | 86% |  | 4600 nM | 25000 nM | 24 nM | 53 nM | 1.6 nM | 980 nM | 1700 nM | 3800 nM | 7300 nM | 84% | 140 nM
3 | CCCCn1cc(CCCOc2ccc(C(=O)NCCCCN(CCC)[C@H]3CCc4c(O)cccc4C3)cc2OC)nn1 | 9.4 nM | 22 nM | 710 nM | 85 nM | 110% | 97% | 90% | 94% |  | 2900 nM | 700 nM | 0.47 nM | 0.54 nM | 0.21 nM | 2.1 nM | 4 nM | 3.1 nM | 2.9 nM | 99% | 1.4 nM
4 | CCCCn1cc(CCCOc2ccc(C(=O)NCCCCN(CCC)[C@@H]3CCc4c(O)cccc4C3)cc2OC)nn1 | 290 nM | 200 nM | 1000 nM | 480 nM | 27% | < 5% | 36% | 56% |  | 23000 nM | 21000 nM | 18 nM | 30 nM | 1.2 nM | 830 nM |  | 530 nM |  | < 5% | 30 nM
5 | C#CC1=CC[C@@H](N(CCC)CCCCNC(=O)c2ccc(OCCCc3cn(CCCC)nn3)c(OC)c2)CO1 | 30 nM | 130 nM | 8000 nM | 1000 nM | 92% | 94% | 99% | 88% |  | 2600 nM | 24000 nM | 1.6 nM | 2.9 nM | 0.63 nM | 110 nM | 660 nM | 52 nM | 28 nM | 61% | 380 nM
6 | C#CC1=CC[C@H](N(CCC)CCCCNC(=O)c2ccc(OCCCc3cn(CCCC)nn3)c(OC)c2)CO1 | 180 nM | 810 nM | 14000 nM | 860 nM | 108% | 89% | 88% | 101% |  | 3900 nM | 48000 nM | 4.9 nM | 10 nM | 2.2 nM | 410 nM | 2900 nM | 90 nM | 1900 nM | 84% | 480 nM
7 | C#CC1=CC[C@H](N(CCC)CCCCNC(=O)c2ccc(-c3ccccc3)cc2)CC1 | 60 nM | 110 nM | 28000 nM | 1800 nM | 100% |  |  | 93% | 18000 nM |  |  |  |  |  |  |  |  |  | 73% | 
